These results are taken from ChEMBL document CHEMBL1129389, “Mechanism-based design of parasite-targeted artemisinin derivatives: synthesis and antimalarial activity of benzylamino and alkylamino ether analogues of artemisinin” (J Med Chem, 1996).

For test [1], the system named is Plasmodium falciparum. The test can be described thus: Antimalarial activity against Plasmodium falciparum HB3. The test is classed as functional, organism-based. In outline: (§1)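 Parasites kept in continuous culture in human erythrocytes (2–5%) in RPMI 1640 with 25 mM HEPES, 32 mM NaHCO3 and 10% human serum, gassed 3% O2/4% CO2/93% N2. 48 h assay: 1% initial parasitemia, 5% hematocrit, ethanol stocks (final <1% ethanol); [3H]hypoxanthine added after 24 h at 37 °C, counted after further 24 h. IC50 by probit interpolation; triplicate.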

The test system of test [2] is Plasmodium falciparum. Kind of test: Antimalarial activity against Plasmodium falciparum K1. The test is classed as functional, organism-based. Summed up:
as §1

Regarding `C[C@@H]1CCC2[C@@H](C)[C@@H](OCc3ccc(CN4CCCCC4)cc3)OC3O[C@@]4(C)CC[C@@H]1[C@]32OO4` (stereo partly specified), the IC50 in the test with Plasmodium falciparum [1] is 12.2 nM; in the test with Plasmodium falciparum [2], 9.8 nM.

`CCN(CC)Cc1ccc(CO[C@H]2OC3O[C@@]4(C)CC[C@H]5[C@H](C)CCC([C@H]2C)[C@@]35OO4)cc1` (stereo partly specified): the IC50 was found to be 3.1 nM in the test on Plasmodium falciparum [1] and 1.4 nM in the test on Plasmodium falciparum [2].

Regarding `C[C@@H]1CC[C@H]2[C@@H](C)C(=O)O[C@@H]3O[C@@]4(C)CC[C@@H]1[C@]32OO4` [ARTEMISININ], the IC50 came to 7.3 nM in the test on Plasmodium falciparum [1] and 6.4 nM with Plasmodium falciparum [2].

Take `C[C@@H]1CCC2[C@@H](C)[C@@H](OCc3ccc(CO)cc3)OC3O[C@@]4(C)CC[C@@H]1[C@]32OO4` (stereo partly specified): the results for the IC50 with Plasmodium falciparum [1] and in the test on Plasmodium falciparum [2] were 4.2 nM and 4.4 nM, respectively.

For the compound `CCNCCO[C@H]1OC2O[C@@]3(C)CC[C@H]4[C@H](C)CCC([C@H]1C)[C@@]24OO3` (stereo partly specified), the half-maximal inhibitory concentration (IC50) with Plasmodium falciparum [1] and with Plasmodium falciparum [2] was 4.1 nM throughout.

As to `C[C@@H]1CCC2[C@@H](C)[C@@H](OCc3ccc(CN4CCOCC4)cc3)OC3O[C@@]4(C)CC[C@@H]1[C@]32OO4` (stereo partly specified), the IC50 is 50 nM with Plasmodium falciparum [1] and 35 nM in the test with Plasmodium falciparum [2].

On to `C[C@@H]1CCC2[C@@H](C)[C@@H](OCc3ccc(CN4CCCC4)cc3)OC3O[C@@]4(C)CC[C@@H]1[C@]32OO4` (stereo partly specified), for which the IC50 in the test with Plasmodium falciparum [1] and in the test with Plasmodium falciparum [2] was 2.3 nM each time.

As to `CNCCO[C@H]1OC2O[C@@]3(C)CC[C@H]4[C@H](C)CCC([C@H]1C)[C@@]24OO3` (stereo partly specified), the values for the IC50 in the test on Plasmodium falciparum [1] and in the test on Plasmodium falciparum [2] were 2.7 nM and 2.4 nM, respectively.
